# Laboratory results published in ChEMBL document CHEMBL3352088, “Novel derivatives of usnic acid effectively inhibiting reproduction of influenza A virus” (Bioorg Med Chem, 2014).
# Experiments:
# [1] = Cytotoxicity against MDCK cells assessed reduction in cell viability after 48 hrs by MTT assay; assay type: cell-based, Canis lupus familiaris; conditions: dog, read-out: CTD50
# Procedure, shortened: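 MDCK monolayers were grown in MEM with 5% fetal calf serum and washed with serum-free MEM. Compounds (5 mg/ml DMSO stock) were applied as twofold dilutions, 1000–4 microgram/ml in MEM, for 48 h at 37°C. After PBS washes, MTT (0,5 mg/ml) was added for 60 min at 37°C, 5% CO2. Formazan was dissolved in DMSO and read at 535 nm. CTD50 is the concentration cutting viability 50%.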
# [2] = Selectivity index, ratio of CTD50 for MDCK cells to ED50 for Influenza A virus (A/California/07/09(H1N1)) pdm09; assay type: toxicity, cell-based; conditions: dog, read-out: Selectivity Index
SMILES,CC50 at 48 h [1],selectivity ratio [2]
CC(=O)c1c(O)c(C)c(O)c2c1OC1=Cc3c(c(C)nn3-c3ccccc3)C(=O)[C@@]12C,832 µM,12
CC(=O)c1c(O)c(C)c(O)c2c1OC1=Cc3c(c(C)nn3-c3ccccc3)C(=O)[C@]12C,565 µM,10
CC(=O)c1c(O)c(C)c(O)c2c1OC1=Cc3c(c(C)nn3-c3ccccc3)[C@@H](O)[C@@]12C,26.3 µM,11
CC(=O)c1c(O)c(C)c(O)c2c1OC1=CC(=O)/C(=C(/C)NCC(=O)O)C(=O)[C@@]12C,–,6
CC(=O)c1c(O)c(C)c(O)c2c1OC1=CC(=O)/C(=C(/C)NCC(=O)O)C(=O)[C@]12C,150 µM,14
CC(=O)c1c(O)c(C)c(O)c2c1OC1=CC(=O)/C(=C(/C)NCCC(=O)O)C(=O)[C@@]12C,147 µM,20.3
CC(=O)c1c(O)c(C)c(O)c2c1OC1=CC(=O)/C(=C(/C)NCCC(=O)O)C(=O)[C@]12C,145 µM,10
CC(=O)C1=C(O)C=C2O[C@]34O[C@@]3(C(C)=O)C(=O)C(C)=C(O)[C@]4(O)[C@@]2(C)C1=O,234 µM,22
CC(=O)c1c(O)c(C)c(O)c2c1OC1=CC(=O)/C(=C(/C)NCCCC(=O)O)C(=O)[C@@]12C,130 µM,3.7
CSCC[C@H](N/C(C)=C1\C(=O)C=C2Oc3c(C(C)=O)c(O)c(C)c(O)c3[C@@]2(C)C1=O)C(=O)O,21.1 µM,5
CC(=O)C1=C(O)C[C@H]2Oc3c(C(C)=O)c(O)c(C)c(O)c3[C@@]2(C)C1=O,14.5 µM,1.8
CC(=O)c1c(O)c(C)c(O)c2c1OC1=CC(=O)/C(=C(/C)N[C@@H](CC(C)C)C(=O)O)C(=O)[C@@]12C,13.1 µM,2
CC(=O)c1c(O)c(C)c(O)c2c1OC1=CC(=O)/C(=C(/C)N[C@H](CC(=O)O)CC(C)C)C(=O)[C@]12C,32.8 µM,5
CC(=O)c1c(O)c(C)c(O)c2c1OC1=CC(=O)/C(=C(/C)NCCCC(=O)O)C(=O)[C@]12C,83.9 µM,3
CC(=O)c1c(O)c(C)c(O)c2c1OC1=Cc3c(c(C)nn3-c3cccc(C(F)(F)F)c3)C(=O)[C@@]12C,1100 µM,16
CC(=O)c1c(O)c(C)c(O)c2c1OC1=Cc3c(c(C)nn3-c3ccccc3)[C@H](O)[C@]12C,47.8 µM,4
COc1c(C)c(O)c(C(=O)/C=C/c2ccccc2)c2c1[C@]1(C)C(=Cc3c(c(C)nn3-c3ccccc3)[C@H]1O)O2,36.5 µM,1.1
COc1c(C)c(O)c(C(=O)/C=C/c2ccc(Cl)cc2)c2c1[C@]1(C)C(=Cc3c(c(C)nn3-c3ccccc3)[C@H]1O)O2,253 µM,4.6
COc1ccccc1/C=C/C(=O)c1c(O)c(C)c(OC)c2c1OC1=Cc3c(c(C)nn3-c3ccccc3)[C@@H](O)[C@@]12C,909 µM,11
COc1ccc(/C=C/C(=O)c2c(O)c(C)c(OC)c3c2OC2=Cc4c(c(C)nn4-c4ccccc4)[C@@H](O)[C@@]23C)cc1OC,431 µM,12.5
COc1cccc(/C=C/C(=O)c2c(O)c(C)c(OC)c3c2OC2=Cc4c(c(C)nn4-c4ccccc4)[C@@H](O)[C@@]23C)c1OC,862 µM,17
COc1ccc(/C=C/C(=O)c2c(O)c(C)c(OC)c3c2OC2=Cc4c(c(C)nn4-c4ccccc4)[C@@H](O)[C@@]23C)c(OC)c1OC,279 µM,8.5
COc1cc(/C=C/C(=O)c2c(O)c(C)c(OC)c3c2OC2=Cc4c(c(C)nn4-c4ccccc4)[C@@H](O)[C@@]23C)cc(OC)c1OC,98.4 µM,12
COc1ccc(OC)c(/C=C/C(=O)c2c(O)c(C)c(OC)c3c2OC2=Cc4c(c(C)nn4-c4ccccc4)[C@@H](O)[C@@]23C)c1,517 µM,20
COc1ccc(/C=C/C(=O)c2c(O)c(C)c(OC)c3c2OC2=Cc4c(c(C)nn4-c4ccccc4)[C@@H](O)[C@@]23C)c(OC)c1,517 µM,20
COc1c(C)c(O)c(C(=O)/C=C/c2ccc(SC)cc2)c2c1[C@]1(C)C(=Cc3c(c(C)nn3-c3ccccc3)[C@H]1O)O2,530 µM,10
COc1cccc(/C=C/C(=O)c2c(O)c(C)c(OC)c3c2OC2=Cc4c(c(C)nn4-c4ccccc4)C(=O)[C@@]23C)c1OC,34.6 µM,4
COc1ccc(-c2cc(-c3c(O)c(C)c(OC)c4c3OC3=Cc5c(c(C)nn5-c5ccccc5)[C@@H](O)[C@@]34C)n[nH]2)cc1,1020 µM,10

SMILES,CC50 at 48 h [1],selectivity ratio [2]
COc1c(C)c(O)c(C(=O)/C=C/c2ccccc2)c2c1[C@@]1(C)C(=Cc3c(c(C)nn3-c3ccccc3)[C@@H]1O)O2,106 µM,1.7
COc1c(C)c(O)c(C(=O)/C=C/c2ccc(Cl)cc2)c2c1[C@@]1(C)C(=Cc3c(c(C)nn3-c3ccccc3)[C@@H]1O)O2,116 µM,1.5
COc1ccccc1/C=C/C(=O)c1c(O)c(C)c(OC)c2c1OC1=Cc3c(c(C)nn3-c3ccccc3)[C@H](O)[C@]12C,909 µM,14
COc1cccc(/C=C/C(=O)c2c(O)c(C)c(OC)c3c2OC2=Cc4c(c(C)nn4-c4ccccc4)[C@H](O)[C@]23C)c1OC,862 µM,11.3
CC(=O)C1=C(O)C=C2Oc3c4c(c(C)c(O)c3[C@]2(C)C1=O)OCC4=O,132 µM,2
CC(=O)C1=C(O)C=C2Oc3c4c(c(C)c(O)c3[C@@]2(C)C1=O)OCC4=O,117 µM,1.8
COc1ccccc1/C=C1\Oc2c(C)c(O)c3c(c2C1=O)OC1=CC(O)=C(C(C)=O)C(=O)[C@@]13C,32.6 µM,6.8
CC(=O)C1=C(O)C=C2Oc3c4c(c(C)c(O)c3[C@@]2(C)C1=O)O/C(=C\c1ccc(Br)cc1)C4=O,39.4 µM,8.3
CC(=O)C1=C(O)C=C2Oc3c4c(c(C)c(O)c3[C@@]2(C)C1=O)O/C(=C\c1ccncc1)C4=O,46.4 µM,6.1
CC(=O)C1=C(O)C=C2Oc3c4c(c(C)c(O)c3[C@@]2(C)C1=O)O/C(=C\c1cccnc1)C4=O,53.4 µM,7.7
CC(=O)C1=C(O)C=C2Oc3c(C(=O)CSc4nc5ccccc5s4)c(O)c(C)c(O)c3[C@@]2(C)C1=O,58.9 µM,2
CC(=O)C1=C(O)C=C2Oc3c(C(=O)CSc4nc5ccccc5o4)c(O)c(C)c(O)c3[C@@]2(C)C1=O,2 µM,1
CC(=O)C1=C(O)C=C2Oc3c(C(=O)CSCc4ccccc4)c(O)c(C)c(O)c3[C@@]2(C)C1=O,6.4 µM,3
CC(=O)C1=C(O)C=C2Oc3c(C(=O)CSCc4ccc(C)cc4)c(O)c(C)c(O)c3[C@@]2(C)C1=O,2.1 µM,1
CC(=O)C1=C(O)C=C2Oc3c(C(=O)CSCc4ncccc4C(=O)O)c(O)c(C)c(O)c3[C@@]2(C)C1=O,177 µM,3.1
COc1c(C)c(O)c2c(c1C(=O)CSC1=NCCS1)OC1=CC(O)=C(C(C)=O)C(=O)[C@@]12C,105 µM,7.1
COc1ccc2[nH]c(SCC(=O)c3c(OC)c(C)c(O)c4c3OC3=CC(O)=C(C(C)=O)C(=O)[C@@]34C)nc2c1,560 µM,23.1
COc1c(C)c(O)c2c(c1C(=O)CSc1nc3ccccc3o1)OC1=CC(O)=C(C(C)=O)C(=O)[C@]12C,178 µM,7.5
COc1c(C)c(O)c2c(c1C(=O)CSCCC(=O)O)OC1=CC(O)=C(C(C)=O)C(=O)[C@@]12C,938 µM,5.8
CC(=O)C1=C(O)C=C2Oc3c(C(C)=O)c(OC(F)(Cl)C(F)F)c(C)c(O)c3[C@@]2(C)C1=O (some centres undefined),100 µM,14
CC(=O)C1=C(O)C=C2Oc3c(C(C)=O)c(OC(=O)c4ccccc4Br)c(C)c(OC(=O)c4ccccc4Br)c3[C@@]2(C)C1=O,31.1 µM,4
CC(=O)C1=C(O)C=C2O[C@@]34O[C@]3(C(C)=O)C(=O)C(C)=C(O)[C@@]4(O)[C@]2(C)C1=O,152 µM,5.3
CC(=O)[C@@]12O[C@@]13OC1=Cc4c(c(C)nn4-c4ccccc4)C(=O)[C@]1(C)[C@@]3(O)C(O)=C(C)C2=O,67 µM,5
"COc1c(C)c(O)c(C(C)=O)c2c1[C@]1(C)C(=Cc3c(c(C)nn3-c3ccccc3)CC13CO3)O2 (single isomer, unassigned; (+))",681 µM,2.6
"COc1c(C)c(O)c(C(=O)/C=C/c2ccccc2)c2c1[C@]1(C)C(=Cc3c(c(C)nn3-c3ccccc3)CC13CO3)O2 (single isomer, unassigned; (+))",18.3 µM,3.3
CC(=O)C1=C(O)C=C2Oc3c(C(C)=O)c(O)c(C)c(O)c3[C@@]2(C)C1=O [(+)-USNIC ACID],424 µM,8.2
CC(=O)C1=C(O)C=C2Oc3c(C(C)=O)c(O)c(C)c(O)c3[C@]2(C)C1=O [(-)-USNIC ACID],134 µM,10.2
